{"data": "Assay results collected from several papers", "target": "Serine/threonine-protein kinase N2 (PKN2, Homo sapiens, UniProt Q16513)", "note": "Protocols differ between the studies behind these lines."}
{"SMILES": "O=c1nc(-c2ccccn2)sc2ccccc12", "effect on": "binding", "method": "competition with immobilised ligand", "tested at": "1 µM", "measurement": "remaining binding", "result": "100%"}
{"SMILES": "CCN(CC)CCNC(=O)c1c(C)[nH]c(/C=C2\\C(=O)Nc3ccc(F)cc32)c1C", "effect on": "enzyme activity", "mode": "inhibitor", "tested at": "0.3 µM", "measurement": "inhibition", "result": "24%"}
{"SMILES": "FC(F)c1nc2ccccc2n1-c1nc(N2CCOCC2)nc(N2CCOCC2)n1", "effect on": "enzyme activity", "mode": "inhibitor", "tested at": "10 µM", "measurement": "remaining activity", "result": "82%"}
{"SMILES": "CNC(=O)c1cc(Oc2ccc(NC(=O)Nc3ccc(Cl)c(C(F)(F)F)c3)cc2)ccn1", "effect on": "enzyme activity", "mode": "inhibitor", "tested at": "0.3 µM", "measurement": "inhibition", "result": "10%"}
{"SMILES": "CC(C)(O)[C@H]1CC[C@H](Nc2ccc3ncc(-c4cccc(C(F)(F)F)c4)n3n2)CC1", "effect on": "enzyme activity", "mode": "inhibitor", "tested at": "1 µM", "measurement": "remaining activity", "result": "95.9%"}
{"SMILES": "CCC(=O)N[C@H]1CC[C@@H](C(=O)N(C)c2ccc(-c3nc4ccccc4o3)cc2)C1", "effect on": "cell-free assay", "method": "competition with immobilised ligand", "tested at": "1 µM", "measurement": "remaining binding", "result": "100%"}
{"SMILES": "CCN(CC)c1ccc(C2=NNC(=O)CC2C)cc1[N+](=O)[O-] (stereo not shown)", "effect on": "enzyme activity", "mode": "inhibitor", "tested at": "10 µM", "measurement": "remaining activity", "result": "94%"}
{"SMILES": "O=C(NS(=O)(=O)c1ccc(NCC2CCOCC2)c([N+](=O)[O-])c1)c1ccc(N2CCN(Cc3ccc(C(F)(F)F)cc3-c3ccc(Cl)cc3)CC2)cc1Oc1cnc2[nH]ccc2c1", "effect on": "cell-free assay", "method": "competition with immobilised ligand", "tested at": "1 µM", "measurement": "remaining binding", "result": "93%"}
{"SMILES": "O=C(Nc1cnn(-c2csc(C(=O)NC3COC3)c2)c1)Nc1ccccc1Cl", "effect on": "enzyme activity", "mode": "inhibitor", "tested at": "5 µM", "measurement": "remaining activity", "result": "112%"}
{"SMILES": "Cc1cc(-n2nc(Cc3cc(F)cc(C(F)(F)F)c3)nc2C)ccc1C(N)=O", "effect on": "cell-free assay", "method": "competition with immobilised ligand", "tested at": "1 µM", "measurement": "remaining binding", "result": "100%"}
{"SMILES": "COc1cc(-c2cc(-c3ccc(N4CCNCC4)cc3)cnc2C)cc(OC)c1OC", "effect on": "enzyme activity", "mode": "inhibitor", "tested at": "1 µM", "measurement": "inhibition", "result": "1%"}
{"SMILES": "CCCCNc1ncc2c(-c3ccc(F)cc3)nn(C[C@H]3CC[C@H](N)CC3)c2n1", "effect on": "target engagement in cells", "mode": "inhibitor", "method": "chemoproteomics", "tested at": "20 mM", "measurement": "inhibition", "result": "2.9%"}
{"SMILES": "Nc1nc(Nc2ccccc2)sc1C(=O)c1c(F)cccc1F", "effect on": "enzyme activity", "mode": "inhibitor", "tested at": "10 µM", "measurement": "remaining activity", "result": "57%"}
{"SMILES": "CCN1CCN(Cc2ccc(NC(=O)c3ccc(C)c(Oc4ccnc5[nH]ccc45)c3)cc2C(F)(F)F)CC1", "effect on": "target engagement in cells", "mode": "inhibitor", "method": "chemoproteomics", "cells": "Huh-7", "tested at": "10 µM", "measurement": "inhibition", "result": "-10.5%"}
{"SMILES": "Cn1c2c(c3ccc(Cl)c(Cl)c31)C(C#N)C(C)(C)NC2=O (stereo not shown)", "effect on": "thermal stability", "method": "DSF", "tested at": "10 µM", "measurement": "ΔTm", "result": "1.3 °C"}
{"SMILES": "CN(C(=O)c1ccccc1)c1cc(N(C)c2ccc3c(c2)CCc2ccc(C(=O)NCCN4CCOCC4)cc2C3=O)ccc1F", "effect on": "cell-free assay", "method": "competition with immobilised ligand", "tested at": "1 µM", "measurement": "remaining binding", "result": "53%"}
{"SMILES": "O=S(=O)(c1cccc2cnccc12)N1CCCNCC1", "effect on": "cell-free assay", "tested at": "0.5 µM", "measurement": "remaining signal", "result": "103%"}
{"SMILES": "CCCOc1ccc(OC)c(F)c1C(=O)c1ccc(C(=O)N[C@@H]2CNC[C@H]2NC(=O)c2ccc3[nH]ncc3c2)cc1", "effect on": "enzyme activity", "mode": "inhibitor", "tested at": "0.1 µM", "measurement": "remaining activity", "result": "53%"}
{"SMILES": "CC(=O)N1CCC(c2ccc(C(=O)NC3=NCCN3)cc2C(F)(F)F)CC1", "effect on": "cell-free assay", "method": "competition with immobilised ligand", "tested at": "1 µM", "measurement": "remaining binding", "result": "100%"}
